# Source: PubChem BioAssay
# STEP block: STEP (human) phosphatase inhibition; actives 0.25% (n = 360,000); P54829; recombinant STEP, OMFP fluorogenic substrate, fluorescence; inhibition, % at 20 µM;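 active = inhibition at 20 µM, scaled per plate between control wells, above about 37%, limit read from the data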
#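 System: isolated STEP enzyme; schedule: 20 min enzyme reaction at room temperature, protected from light; medium: Bis-Tris buffer pH 6.0, 2.5 mM DTT, 0.005% Tween 20; signal: fluorescence, 480/540 nm; dosing: single compound dose of 20 µM, 1% DMSO final; also added: OMFP substrate, 25 µM final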
# Scp-1 inhibitor: blocks human Scp-1 phosphatase activity | Q9GZU7 | Recombinant Scp1, phosphopeptide, malachite green phosphate absorbance | inhibition, % at 20 µM | actives 0.88% (n = 340,000);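 active = inhibition above about 50% at 20 µM, limit read from the data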
# Target sequence (Q9GZU7 76-261 limits assumed): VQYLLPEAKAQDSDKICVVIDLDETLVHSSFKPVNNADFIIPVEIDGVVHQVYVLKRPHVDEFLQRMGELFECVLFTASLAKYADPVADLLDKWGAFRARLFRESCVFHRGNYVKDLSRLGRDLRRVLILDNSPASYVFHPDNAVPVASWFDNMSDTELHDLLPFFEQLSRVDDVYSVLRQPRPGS
#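 Incubation: 45 min enzyme reaction at room temperature / System: truncated SCP-1 phosphatase (76-261aa) / Reagent: Phospho 17-mer peptide substrate / Buffer or medium: Acidic Tris acetate buffer with magnesium and detergent / Signal: absorbance at 630 nm / Doses: one concentration, 20 µM, with 1.0% DMSO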
# SUMO1 PPI mod: modulators of human SUMO1-mediated protein-protein interactions; SUMO1 binding to a labelled peptide, TR-FRET, 1 h; inhibition, % at 20 µM; actives 0.33% (n = 360,000); AID 602429; in the data active = inhibition above about 37%
# Target sequence (P63165 whole entry, looked up): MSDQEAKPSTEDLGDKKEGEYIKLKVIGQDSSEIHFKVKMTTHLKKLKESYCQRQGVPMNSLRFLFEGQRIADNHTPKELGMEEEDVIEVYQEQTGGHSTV
# HKDC1 inhibitor: blocks human hexokinase HKDC1 activity. inhibition, % at 20 µM. AID 493160. recombinant HKDC1, G6PDH/diaphorase resazurin coupled fluorescence. actives 0.16% (n = 340,000). Q2TB90;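 active = inhibition above about 35% when tested at 20 µM, limit read from the data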
#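 Incubation: 90 min at room temperature in dark / Material: recombinant HKDC1 (HK5) hexokinase enzyme, produced in-house / Quantity: enzyme 5 µg/mL final / Compound: one dose of 20 µM, 1% DMSO / Reagent: glucose and ATP substrates / Buffer or medium: Tris pH 8.0 buffer with MgCl2, Tween-20, BSA, BME / Technique: resorufin fluorescence at 613 nm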
# DNMT1 inh: DNMT1 (human) enzyme inhibition; P26358; DNMT1 molecular beacon, Hinp1I cleavage, fluorescence; inhibition (reported as % activation of signal), % at 10 µM; actives 0.83% (n = 360,000); in the data active = inhibition above about 50%
# LMPTP block: LMPTP (human) inhibition. recombinant LMPTP-A, OMFP fluorogenic substrate, fluorescence intensity. inhibition, % at 20 µM. actives 0.22% (n = 360,000);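 active = compounds that cut the enzyme signal by at least half of the control window in the single-dose screen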
# Target sequence (P24666 whole entry, looked up): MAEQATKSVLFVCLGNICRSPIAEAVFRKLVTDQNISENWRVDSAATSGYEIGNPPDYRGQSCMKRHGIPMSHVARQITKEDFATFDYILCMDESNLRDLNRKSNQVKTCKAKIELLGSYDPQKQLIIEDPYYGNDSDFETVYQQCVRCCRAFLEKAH
#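 Material: LMPTP-A; amount: 0.625 nM enzyme; doses: single 20 µM dose; times: reaction 50 min, room temperature, dark; technique: fluorescence intensity of OMFP turnover product; benchmarks: no-enzyme and uninhibited controls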
# Hits are given with their value; . = inactive; / = no result shown; + = active, no number; ! = not confirmed by another sample. Sampled rows, rich in hits. Any-hit rate of the full collection: about 1.8%.
SMILES,STEP block,Scp-1 inhibitor,SUMO1 PPI mod,HKDC1 inhibitor,DNMT1 inh,LMPTP block
CSc1ccc(OC2(C)CCN(Cc3ccc(C(C)C)cc3)C2)cc1 (centres undefined),.,/,.,/,.,.
CN(C)c1ccc(/C=C/c2cc[n+](C)cc2)cc1,.,96,.,.,.,.
CCCC(C(=O)NCc1ccc(OC)cc1)N(Cc1ccco1)C(=O)c1snc(C(N)=O)c1N (centres undefined),.,.,51,.,.,.
COc1ccc(CCn2c(=N)c(C(=O)NCc3ccco3)cc3c(=O)n4ccccc4nc32)cc1,.,.,.,.,.,60
C=C(C)C(=O)Nc1cccc(C2=NOC3(C2)C[C@H](C(N)=O)N(C(=O)CC#N)C3)c1 (some centres undefined),/,57,/,.,/,/
O=c1ccc2cc3c([nH]c4ccc(Br)cc43)oc-2c1O,.,/,.,/,.,52
O=C(c1cnc(Cc2c[nH]c3ccccc23)c(I)c1)N1CCOCC1,.,/,.,/,.,.
C[C@H](CO)N1C[C@H](C)[C@@H](CN(C)C(=O)NC2CCCCC2)Oc2ccc(NS(=O)(=O)c3cn(C)cn3)cc2C1=O,.,.,.,.,.,.
COc1ccccc1CNC(=O)CN(C)S(=O)(=O)c1ccc2c(c1)c(=O)n(C)c(=O)n2C,.,.,.,.,.,.
Cn1nnnc1Sc1ncnc2scc(-c3ccc(C(F)(F)F)cc3)c12,.,.,.,.,.,.
NC(=O)NC(=O)COC(=O)c1ccc(OC(F)(F)F)cc1,.,.,.,.,.,.
CSc1ncccc1C(=O)Nc1ccc2c(c1)OCCO2,.,.,.,.,.,.
Nc1ncc2c(n1)CC(c1ccco1)CC2=O (centres undefined),.,.,.,.,.,60
CCN(CC)CCCNc1nc(-c2ccccc2)nc2ccccc12,.,.,.,.,.,.
Nc1cccc2c1C(=O)N(CCOc1ccccc1F)C2=O,.,56,.,.,.,.
O=C(NCc1ccco1)c1cccc2c1C(=O)c1ccc(N3CCC(Cc4ccccc4)CC3)cc1S2(=O)=O,.,.,.,.,.,.
CC1(c2ccc(Cl)cc2Cl)NC(=O)N(CC(=O)Nc2ccc3[nH]c(=O)[nH]c3c2)C1=O (centres undefined),.,.,54,.,.,.
CCOC(=O)c1ccc(N2C(=O)c3n[nH]c(C)c3C2c2ccccn2)cc1 (centres undefined),.,.,41,.,.,.
Nc1ccc(-c2c3ccc(=O)cc-3oc3cc(O)ccc23)c(C(=O)O)c1,.,.,.,.,+,.
C/C(=N/NC(=O)CSc1nc2ccccc2s1)c1ccncc1,.,.,.,.,.,.
CNc1ccc(Br)cc(C(=O)/C=C/c2cc(OC)ccc2OC)c1=O,.,.,.,.,.,.
Clc1nssc1=Nc1ccc(Br)cc1,.,.,.,.,.,50
CN1/C(=C\C=[N+](C)c2ccccc2)C(C)(C)c2ccccc21,.,72,.,.,.,.
O=c1[nH]c(Nc2ccc(F)cc2)cc2ccccc12,.,.,.,.,.,.
O=C(CSc1nncs1)Nc1ccc2[nH]c(=O)[nH]c2c1,.,.,66,.,.,.
SMILES,STEP block,Scp-1 inhibitor,SUMO1 PPI mod,HKDC1 inhibitor,DNMT1 inh,LMPTP block
NS(=O)(=O)c1ccc(CCNC(=O)c2cc3ccccc3s2)cc1,.,58,.,.,.,.
COc1ccc(/C=N\NC(=O)c2cc3c(ccc4ccccc43)o2)cc1O,.,.,68,.,.,.
Cc1ccc(-c2cc(C(=O)Nc3ccccn3)c3ccccc3n2)o1,.,58,.,.,61,.
COc1cc(CNc2ncnc3c2ncn3[C@H]2CN(Cc3ccc(Cl)cc3)C[C@@H](CO)O2)cc(OC)c1OC,.,/,.,/,.,.
O=C(N/N=C/c1cc(Cl)cc([N+](=O)[O-])c1O)c1ccc2c(c1)OCO2,99,99,.,.,.,60
C#CCn1cc(C=C2C(=O)c3ccccc3C2=O)c2ccccc21,.,.,.,.,60,.
O=C(Cn1c(=O)cnc2ccccc21)Nc1ccccc1N1CCOCC1,.,.,.,.,.,.
CN(C)S(=O)(=O)c1ccc(C(=O)OCC(=O)c2ccc3c(c2)NC(=O)CO3)cc1,.,.,.,.,.,57
CN(C)c1ccc(Sc2ccc3nc(N)nc(N)c3c2)cc1,.,/,.,/,.,51
O=c1[nH]c(CSc2nnc(Nc3ccccc3)s2)nc2ccccc12,.,.,.,.,.,.
